Reference: ChEMBL document CHEMBL1141301, “Trypanocidal and antileishmanial dihydrochelerythrine derivatives from Garcinia lucida” (J Nat Prod, 2007)

What was measured:
[1] = tested on: Trypanosoma brucei brucei; experiment: Antitrypanosomal activity against Trypanosoma brucei brucei MITat 1.2 variant 221; format: functional, organism-based
Method in brief: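 Bloodstream-form parasites (MITat 1.2, variant 221) grown axenically in HMI-9 medium, run by a previously reported protocol. Pentamidine and suramin included as standards. IC50 taken as the mean of three tests done on different days.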

Leishmania donovani [2] = experiment: Antileishmanial activity against Leishmania donovani promastigotes at 10 uM; format: functional
Vero = experiment: Cytotoxicity against african green monkey Vero cells; format: cell-based; conditions: Chlorocebus sabaeus
Leishmania donovani [3] = experiment: Antileishmanial activity against Leishmania donovani promastigotes at 100 uM; format: functional
Leishmania donovani [4] = experiment: Antileishmanial activity against Leishmania donovani promastigotes in RAW cells assessed as reduction in infection; format: functional; set-up: scale not given: the % may be the effect or the level left
Method in brief: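 RAW 264.7 macrophages (1 × 10^6) plated 2 h, infected 6 h with stationary-phase luciferase-transfected L. donovani promastigotes at 20:1 parasite:macrophage; free parasites washed off with PBS; compound-treated; survival by luciferase luminescence 24 h later; triplicate; % reduction in infection versus untreated wells.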

Leishmania donovani [5] = experiment: Antileishmanial activity against Leishmania donovani axenic amastigotes; format: functional, organism-based
Method in brief: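 L. donovani amastigote-like parasites (WHO MHOM/SD/62/1S-CL2D), axenic; 3-day growth inhibition assay read with tetrazolium dye-based CellTiter reagent; IC50 determined.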

Leishmania donovani [6] = experiment: Antileishmanial activity against Leishmania donovani promastigotes at 1 uM; format: functional
RAW = experiment: Cytotoxicity against mouse RAW cells; format: cell-based
Method in brief: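 RAW 264.7 murine macrophages in DMEM with 10% heat-inactivated FBS, antibiotics, 2 mM L-glutamine at 37 °C, 5% CO2; 1 × 10^5 cells treated or untreated with compounds for 48 h; viability read with alamarBlue.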

Compound | IC50 [1] | inhibition at 10 µM (Leishmania donovani [2]) | IC50 (Vero) | inhibition at 100 µM (Leishmania donovani [3]) | Activity (Leishmania donovani [4]) | IC50 (Leishmania donovani [5]) | inhibition at 1 µM (Leishmania donovani [6]) | Activity (RAW)
COc1ccc2c(c1OC)[C@H](CC(C)=O)N(C)c1c-2ccc2cc3c(cc12)OCO3 | 3.9 µM | 87% | 15.3 µM | 100% | 57.4% | 6.6 µM | 23% | 
COc1ccc2c(c1OC)CN(C)c1c-2ccc2cc3c(cc12)OCO3 [DIHYDROCHELERYTHRINE] | 0.8 µM | 89% | 35.4 µM | 100% | 70.9% | 2 µM | 36% | 
CC(C)CNC(=O)/C=C/c1ccc2c(c1)OCO2 [FOGARAMIDE] |  |  |  |  |  |  |  | Non-toxic
COc1ccc2c(c1OC)[C@H](CC(C)=O)N(C)c1c-2ccc2cc(O)c(O)cc12 [LUCIDAMINE A] | 14.1 µM | 76% | 11.6 µM | 100% |  | 10.8 µM | 23% | Toxic
C=CC(C)(C)c1c(O)c(O)c(C(C)(C)C=C)c2c3c(ccc12)-c1ccc(OC)c(OC)c1[C@H](CC(C)=O)N3C [LUCIDAMINE B] | 4.1 µM | 48% | 17.5 µM | 64% |  | 6.8 µM | 14% | Toxic
N=C(N)c1ccc(OCCCCCOc2ccc(C(=N)N)cc2)cc1 [PENTAMIDINE] | 0.0025 µM |  | 13.7 µM |  |  | 1.3 µM |  | 
c1cc2c(cc1[C@H]1OC[C@H]3[C@@H]1CO[C@@H]3c1ccc3c(c1)OCO3)OCO2 [SESAMIN] |  |  |  |  |  |  |  | Non-toxic
Cc1ccc(C(=O)Nc2ccc(S(=O)(=O)O)c3cc(S(=O)(=O)O)cc(S(=O)(=O)O)c23)cc1NC(=O)c1cccc(NC(=O)Nc2cccc(C(=O)Nc3cc(C(=O)Nc4ccc(S(=O)(=O)O)c5cc(S(=O)(=O)O)cc(S(=O)(=O)O)c45)ccc3C)c2)c1 [SURAMIN] | 0.2 µM |  |  |  |  |  |  | 
